Experiments:
[1] = (§1) Diuretic activity was determined expressed as volume of urine excreted in mL was reported at a dose of 100 mg/Kg; type: ADME; details: in vivo
Procedure, shortened: (§2)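 Male SH rats (Okamoto strain), 16 weeks old, dosed orally by gavage with compound dispersed in 3% starch in normal saline at 2 mL/kg. Oral normal saline load, then individual metabolism cages; 0-5 h urine collected, Na+ and K+ measured by flame photometry. Rats redosed at 24 h without the saline load. MABP and HR taken by femoral arterial puncture under local anesthetic 4 h after the second dose.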

[2] = Diuretic activity was determined expressed as Na+(sodium) excreted in milli equivalents was reported for a duration of 5 hours after administration of a dose of 100 mg/Kg; type: ADME, Urine; details: in vivo; procedure, shortened: as §2
Rattus norvegicus [3] = test: Antihypertensive activity determined as heart rate in SH rats, was reported at a dose of 100 mg/Kg; type: functional; procedure, shortened: as §2
Rattus norvegicus [4] = test: Antihypertensive activity in SH rats, and mean arterial blood pressure was reported at a dose of 100 mg/Kg; type: functional, Artery; procedure, shortened: as §2
Rattus norvegicus [5] = test: Diuretic activity was determined in SH rats expressed as K(+) (potassium) excreted in milli euivalents was reported for a duration of 5 hours after administration of a dose of 100 mg/Kg.; details: in vivo
Rattus norvegicus [6] = test: Diuretic activity was determined in SH rats expressed as K(+) (potassium) excreted in milli equivalents was reported for a duration of 5 hours after administration of a dose of 100 mg/Kg.; type: ADME, organism-based, Urine; details: in vivo; procedure, shortened: as §2
[7] = Diuretic activity was determined expressed as Na+(sodium) excreted in milli equivalents was reported for a duration of 5 hours after administration of a dose of 25 mg/Kg; type: ADME, Urine; details: in vivo; procedure, shortened: as §2
[8] = Diuretic activity was determined expressed as volume of urine excreted in mL was reported at a dose of 25 mg/Kg; type: ADME; details: in vivo; procedure, shortened: as §2
Rattus norvegicus [9] = test: Diuretic activity was determined in SH rats expressed as K(+) (potassium) excreted in milli equivalents was reported for a duration of 5 hours after administration of a dose of 25 mg/Kg.; type: ADME, organism-based, Urine; details: in vivo; procedure, shortened: as §2
Rattus norvegicus [10] = test: Antihypertensive activity determined as heart rate in SH rats, was reported at a dose of 25 mg/Kg; type: functional; procedure, shortened: as §2
Rattus norvegicus [11] = test: Antihypertensive activity in SH rats, and mean arterial blood pressure was reported at a dose of 25 mg/Kg; type: functional, Artery; procedure, shortened: as §2
Rattus norvegicus [12] = test: Diuretic activity was determined in SH rats expressed as K(+) (potassium) excreted in milli equivalents was reported for a duration of 5 hours after administration of a dose of 100 mg/Kg; type: ADME, organism-based, Urine; details: in vivo; procedure, shortened: as §2
Rattus norvegicus [13] = test: as §1; type: ADME, organism-based; details: in vivo; procedure, shortened: as §2

Row | SMILES | Diuretic activity [1] [mL] | Diuretic activity [2] [m equiv] | Diuretic activity (Rattus norvegicus [5]) [m equiv] | Diuretic activity (Rattus norvegicus [6]) [m equiv] | Diuretic activity [7] [m equiv] | Diuretic activity [8] [mL] | Diuretic activity (Rattus norvegicus [9]) [m equiv] | Diuretic activity (Rattus norvegicus [12]) [m equiv] | Diuretic activity (Rattus norvegicus [13]) [mL] | HR (Rattus norvegicus [3]) [beats min-1] | MABP (Rattus norvegicus [4]) [mmHg] | HR (Rattus norvegicus [10]) [beats min-1] | MABP (Rattus norvegicus [11]) [mmHg]
1 | CN(C)/C=N/c1c(Cl)cc(NCc2cccc(C(F)(F)F)c2)cc1Cl | 21.3 | 2.04 | – | 0.5 | – | – | – | – | – | 420 | 165 | – | –
2 | CN(C)/C=N/c1c(Cl)cc(NCc2ccc(N(C)C)cc2)cc1Cl | – | – | – | – | 0.55 | 5.5 | 0.39 | – | – | – | – | 450 | 171
3 | CN(C)/C=N/c1c(Cl)cc(NCc2ccc(-c3ccccc3)cc2)cc1Cl | 7.3 | 0.46 | – | 0.5 | – | – | – | – | – | 400 | 143 | – | –
4 | COc1ccc(CNc2cc(Cl)c(/N=C/N(C)C)c(Cl)c2)cc1F | 16.8 | 1.15 | – | – | – | – | – | 0.43 | – | 320 | 113 | – | –
5 | CN(C)/C=N/c1c(Cl)cc(NCc2ccc(N(C)C)cc2F)cc1Cl | – | – | – | – | 2.26 | 23.5 | 0.71 | – | – | – | – | 400 | 155
6 | COc1cc(CNc2cc(Cl)c(/N=C/N(C)C)c(Cl)c2)cc(OC)c1OC | 17.5 | 1.4 | – | – | – | – | – | 0.57 | – | 360 | 138 | – | –
7 | CCN(CC)c1ccc(CNc2cc(Cl)c(/N=C/N(C)C)c(Cl)c2)cc1 | – | – | – | – | 2.02 | 21.3 | 0.71 | – | – | – | – | 400 | 153

Now from value to compound, other results behind:

Row | Diuretic activity [1] [mL] | Diuretic activity [2] [m equiv] | Diuretic activity (Rattus norvegicus [5]) [m equiv] | Diuretic activity (Rattus norvegicus [6]) [m equiv] | Diuretic activity [7] [m equiv] | Diuretic activity [8] [mL] | Diuretic activity (Rattus norvegicus [9]) [m equiv] | Diuretic activity (Rattus norvegicus [12]) [m equiv] | Diuretic activity (Rattus norvegicus [13]) [mL] | SMILES | HR (Rattus norvegicus [3]) [beats min-1] | MABP (Rattus norvegicus [4]) [mmHg] | HR (Rattus norvegicus [10]) [beats min-1] | MABP (Rattus norvegicus [11]) [mmHg]
8 | 19.3 | 1.9 | 0.48 | – | – | – | – | – | – | CN(C)/C=N/c1c(Cl)cc(NCc2cccc(Br)c2)cc1Cl | 350 | 120 | – | –
9 | 13.2 | 1.63 | – | 0.65 | – | – | – | – | – | NS(=O)(=O)c1cc2c(cc1Cl)NCNS2(=O)=O [HYDROCHLOROTHIAZIDE] | 436 | 153 | – | –
10 | 25 | 1.93 | – | 0.59 | – | – | – | – | – | CN(C)/C=N/c1c(Cl)cc(NCc2cccc(F)c2)cc1Cl | 290 | 120 | – | –
11 | 8.3 | 0.47 | – | – | – | – | – | 0.37 | – | COc1ccc(CNc2cc(Cl)c(/N=C/N(C)C)c(Cl)c2)cc1OC | 410 | 133 | – | –
12 | – | 0.66 | – | 0.62 | – | – | – | – | 9.5 | CC(=O)Nc1ccc(CNc2cc(Cl)c(/N=C/N(C)C)c(Cl)c2)cc1 | 340 | 150 | – | –
13 | – | – | – | – | 1.86 | 19.3 | 0.45 | – | – | CN(C)/C=N/c1c(Cl)cc(NCc2ccc(N(C)C)cc2Br)cc1Cl | – | – | 280 | 115
14 | – | – | – | – | 1.18 | 14 | 0.77 | – | – | CN(C)/C=N/c1c(Cl)cc(NCc2ccc(N(C)C)c(Br)c2)cc1Cl | – | – | 420 | 173
15 | – | – | – | – | 1.34 | 13.8 | 0.42 | – | – | CN(C)/C=N/c1c(Cl)cc(NCc2cc(Cl)cc(Cl)c2)cc1Cl | – | – | 290 | 139
16 | 16.4 | – | 0.16 | – | – | – | – | – | – | Clc1cccc(Cl)c1NC1=NCCN1 [CLONIDINE] | 180 | 102 | 220 | 113
17 | 12.3 | 0.72 | – | 0.68 | – | – | – | – | – | CN(C)/C=N/c1c(Cl)cc(NCc2ccccc2O)cc1Cl | 340 | 150 | – | –

From ChEMBL document CHEMBL1122545, “N2-(4-Substituted-2,6-dichlorophenyl)-N1,N1-dimethylformamidines as antihypertensive and diuretic agents” (J Med Chem, 1984)
